Source: ChEMBL document CHEMBL1138851, “Synthesis, antifungal activity, and structure-activity relationships of coruscanone A analogues” (J Med Chem, 2006)
Values after ≈ are worked out from the molar mass of the structure shown.

What was measured:
[1] = test system: Candida albicans; experiment: Antifungal activity against fluconazole-resistant Candida albicans; format: functional, organism-based
Method in brief: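 Broth microdilution (NCCLS-based) against patient isolate #17 (last isolate during fluconazole therapy, azole-resistant); samples serially diluted in 20% DMSO/saline, tested in duplicate. Inoculum 1.0 × 10⁴ CFU/ml in RPMI 1640/2% dextrose/0.03% glutamine/MOPS pH 6.0; 37 °C, 18–24 h; OD630 read before and after. IC50 from % growth versus concentration; MIC = no detectable growth; MFC by subculture onto agar. Means of three independent experiments.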

[2] = test system: Vero; experiment: Cytotoxicity against Vero cells by neutral red method; format: cell-based; settings: Chlorocebus sabaeus
Method in brief: (§1)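 Neutral red assay on ATCC-sourced Vero (African green monkey kidney […]) and LLC-PK1 (pig kidney epithelial) cells. Top test concentration 10 μg/mL. Values are means of three independent experiments.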

[3] = test system: Aspergillus fumigatus; experiment: Antifungal activity against Aspergillus fumigatus ATCC 90906; format: functional, organism-based
[4] = test system: LLC-PK1; experiment: Cytotoxicity against LLC-PK1 cells by neutral red method; format: cell-based; settings: Sus scrofa; method in brief: as §1
[5] = test system: Candida albicans; experiment: Antifungal activity against fluconazole-susceptible Candida albicans; format: functional, organism-based
Method in brief: (§2)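 Broth microdilution; samples serially diluted in 20% DMSO/saline, duplicate wells. Incubated 37 °C, 18–24 h; OD630 read before and after incubation. IC50 from percent growth vs concentration; MIC as lowest concentration with no detectable growth; MFC as no growth on agar after plating 5 μl from clear wells.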

[6] = test system: Candida albicans; experiment: Antifungal activity against Candida albicans ATCC 90028; format: functional, organism-based
Method in brief: as §2, with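 “duplicate wells. Inoculum 1.0 × 10⁴ CFU/ml in RPMI 1640/2% dextrose/0.03% glutamine/MOPS, pH 6.0. Incubated 37” for “duplicate wells. Incubated 37”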

[7] = test system: Cryptococcus neoformans; experiment: Antifungal activity against Cryptococcus neoformans ATCC 90113; format: functional, organism-based
Method in brief: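 Serial dilutions in 20% DMSO/saline, tested in duplicate. Inoculum 1.0 × 10⁵ CFU/ml in Sabouraud dextrose broth. Incubated 30 °C, 72 h; OD630 read before and after incubation. IC50 from percent growth vs concentration; MIC as lowest concentration with no detectable growth; MFC as no growth on agar after plating 5 μl from clear wells.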

SMILES | IC50 [1] [µg/mL] | IC50 [2] [µg/mL] | IC50 [3] [µg/mL] | MFC [3] [µg/mL] | MIC [3] [µg/mL] | IC50 [4] [µg/mL] | IC50 [5] [µg/mL] | MFC [5] [µg/mL] | MIC [5] [µg/mL] | IC50 [6] [µg/mL] | MFC [6] [µg/mL] | MIC [6] [µg/mL] | IC50 [7] [µg/mL] | MFC [7] [µg/mL] | MIC [7] [µg/mL] | MFC [1] [µg/mL] | MIC [1] [µg/mL]
COC(/C=C/c1ccccc1)=C1\C(=O)C=C(c2ccccc2)C1=O | 18 (≈ 56.9 µM) | > 10 | > 20 | > 20 | > 20 | 5.1 (≈ 16.1 µM) | 20 (≈ 63.2 µM) | > 20 | > 20 | > 20 | > 20 | > 20 | > 20 | > 20 | > 20 | – | –
CO/C(C)=C1\C(=O)C=C(C)C1=O | – | – | > 20 | – | – | – | – | – | – | > 20 | – | – | > 20 | – | – | – | –
CC1=C(C)C(=O)C(=C(/C=C/c2ccccc2)OC(=O)/C=C/c2ccccc2)C1=O | – | – | > 20 | – | – | – | – | – | – | > 20 | – | – | > 20 | – | – | – | –
CC1=CC(=O)/C(=C(O)/C=C/c2ccccc2)C1=O | – | – | > 20 | – | – | – | – | – | – | > 20 | – | – | > 20 | – | – | – | –
CC1=CC(=O)/C(=C(O)/C=C/c2cccs2)C1=O | – | – | > 20 | – | – | – | – | – | – | > 20 | – | – | > 20 | – | – | – | –
CC(=O)OC(/C=C/c1ccccc1)=C1C(=O)C(C)=C(C)C1=O | – | – | > 20 | – | – | – | – | – | – | > 20 | – | – | > 20 | – | – | – | –
COC(/C=C/c1ccco1)=C1\C(=O)C=C(C)C1=O | 2.4 (≈ 9.83 µM) | 3.3 (≈ 13.5 µM) | 8.98 (≈ 36.8 µM) | 20 (≈ 81.9 µM) | 20 (≈ 81.9 µM) | 3.3 (≈ 13.5 µM) | 0.93 (≈ 3.81 µM) | 2.5 (≈ 10.2 µM) | 2.5 (≈ 10.2 µM) | 1.4 (≈ 5.73 µM) | 4.17 (≈ 17.1 µM) | 4.17 (≈ 17.1 µM) | 3.4 (≈ 13.9 µM) | 13 (≈ 53.2 µM) | 10 (≈ 40.9 µM) | 6.67 (≈ 27.3 µM) | 4.17 (≈ 17.1 µM)
COC(/C=C/c1ccc(O)cc1)=C1\C(=O)C=C(C)C1=O | 5.35 (≈ 19.8 µM) | 3.7 (≈ 13.7 µM) | > 20 | > 20 | > 20 | 3.4 (≈ 12.6 µM) | 1.86 (≈ 6.88 µM) | 13 (≈ 48.1 µM) | 5 (≈ 18.5 µM) | 3.3 (≈ 12.2 µM) | 10 (≈ 37 µM) | 10 (≈ 37 µM) | 6.95 (≈ 25.7 µM) | > 20 | > 20 | 20 (≈ 74 µM) | 20 (≈ 74 µM)
O=C1C=C(c2ccccc2)C(=O)/C1=C(O)\C=C\c1ccccc1 | – | – | > 20 | – | – | – | – | – | – | > 20 | – | – | > 20 | – | – | – | –
CCOC(/C=C/c1ccccc1)=C1\C(=O)C=C(C)C1=O | 4.51 (≈ 16.8 µM) | 4.8 (≈ 17.9 µM) | > 20 | > 20 | > 20 | 4 (≈ 14.9 µM) | 2.49 (≈ 9.28 µM) | 17 (≈ 63.4 µM) | 12 (≈ 44.7 µM) | 5.02 (≈ 18.7 µM) | 20 (≈ 74.5 µM) | 20 (≈ 74.5 µM) | 5.02 (≈ 18.7 µM) | 20 (≈ 74.5 µM) | 20 (≈ 74.5 µM) | 20 (≈ 74.5 µM) | 13 (≈ 48.5 µM)
CCOC(/C=C/c1ccccc1)=C1C(=O)C(C)=C(C)C1=O | – | – | > 20 | – | – | – | – | – | – | > 20 | – | – | > 20 | – | – | – | –
COC(/C=C/c1cccs1)=C1\C(=O)C=C(C)C1=O | 1.39 (≈ 5.34 µM) | 3 (≈ 11.5 µM) | 9.81 (≈ 37.7 µM) | > 20 | 20 (≈ 76.8 µM) | 2.8 (≈ 10.8 µM) | 0.74 (≈ 2.84 µM) | 2.5 (≈ 9.6 µM) | 2.5 (≈ 9.6 µM) | 1.21 (≈ 4.65 µM) | 3.33 (≈ 12.8 µM) | 3.33 (≈ 12.8 µM) | 2.49 (≈ 9.57 µM) | 12 (≈ 46.1 µM) | 12 (≈ 46.1 µM) | 4.17 (≈ 16 µM) | 4.17 (≈ 16 µM)
COC(/C=C/c1ccccc1)=C1C(=O)C(C)=C(C)C1=O | – | – | > 20 | – | – | – | – | – | – | > 20 | – | – | > 20 | – | – | – | –
COC(/C=C/c1ccc(Cl)cc1)=C1\C(=O)C=C(C)C1=O | 0.86 (≈ 2.98 µM) | 5.5 (≈ 19 µM) | 20 (≈ 69.3 µM) | > 20 | > 20 | 3.1 (≈ 10.7 µM) | 0.64 (≈ 2.22 µM) | 2.92 (≈ 10.1 µM) | 2.08 (≈ 7.2 µM) | 1.39 (≈ 4.81 µM) | 4.17 (≈ 14.4 µM) | 4.17 (≈ 14.4 µM) | 2.23 (≈ 7.72 µM) | 12 (≈ 41.6 µM) | 12 (≈ 41.6 µM) | 2.92 (≈ 10.1 µM) | 2.92 (≈ 10.1 µM)
CC1=CC(=O)/C(=C(O)/C=C/c2ccco2)C1=O | – | – | > 20 | – | – | – | – | – | – | > 20 | – | – | > 20 | – | – | – | –
CC(=O)OC(/C=C/c1ccccc1)=C1\C(=O)C=C(C)C1=O | 5.84 (≈ 20.7 µM) | 5.5 (≈ 19.5 µM) | > 20 | > 20 | > 20 | 4.9 (≈ 17.4 µM) | 3.79 (≈ 13.4 µM) | > 20 | > 20 | 8.56 (≈ 30.3 µM) | > 20 | > 20 | 20 (≈ 70.8 µM) | > 20 | > 20 | – | –
CO/C(=C1\C(=O)C=C(C)C1=O)c1ccccc1 | 6.04 (≈ 26.5 µM) | > 10 | > 20 | > 20 | > 20 | > 10 | 7.88 (≈ 34.5 µM) | > 20 | > 20 | 10.6 (≈ 46.4 µM) | > 20 | > 20 | > 20 | > 20 | > 20 | – | –
CC1=CC(=O)/C(=C(O)/C=C/c2ccc(Cl)cc2)C1=O | 13 (≈ 47.3 µM) | > 10 | > 20 | > 20 | > 20 | 6 (≈ 21.8 µM) | 10 (≈ 36.4 µM) | > 20 | > 20 | 13 (≈ 47.3 µM) | > 20 | > 20 | > 20 | > 20 | > 20 | – | –
CC1=C(C)C(=O)C(=C(O)/C=C/c2ccccc2)C1=O | – | – | > 20 | – | – | – | – | – | – | > 20 | – | – | > 20 | – | – | – | –
CC1=C(C)C(=O)C(=C(/C=C/c2ccccc2)OC(=O)c2ccccc2)C1=O | – | – | > 20 | – | – | – | – | – | – | > 20 | – | – | > 20 | – | – | – | –
CC1=CC(=O)/C(=C(\O)c2ccccc2)C1=O | – | – | > 20 | – | – | – | – | – | – | > 20 | – | – | > 20 | – | – | – | –
COC(/C=C/c1ccc(OC)cc1)=C1\C(=O)C=C(C)C1=O | 4.29 (≈ 15.1 µM) | 5 (≈ 17.6 µM) | > 20 | > 20 | > 20 | 3.9 (≈ 13.7 µM) | 1.56 (≈ 5.49 µM) | 6.67 (≈ 23.5 µM) | 5 (≈ 17.6 µM) | 3.03 (≈ 10.7 µM) | 10 (≈ 35.2 µM) | 10 (≈ 35.2 µM) | 3.41 (≈ 12 µM) | 17 (≈ 59.8 µM) | 15 (≈ 52.8 µM) | 13 (≈ 45.7 µM) | 10 (≈ 35.2 µM)
C[C@@H]1[C@H](O)[C@@H](C)/C=C/C=C/C=C/C=C/C=C/C=C/C=C/[C@H](O[C@@H]2O[C@H](C)[C@@H](O)[C@H](N)[C@@H]2O)C[C@@H]2O[C@](O)(C[C@@H](O)C[C@@H](O)[C@H](O)CC[C@@H](O)C[C@@H](O)CC(=O)O[C@H]1C)C[C@H](O)[C@H]2C(=O)O [AMPHOTERICIN B] | 0.17 (≈ 0.184 µM) | 7 (≈ 7.58 µM) | 0.73 (≈ 0.79 µM) | – | – | 2.4 (≈ 2.6 µM) | 0.12 (≈ 0.13 µM) | – | 0.52 (≈ 0.563 µM) | 0.15 (≈ 0.162 µM) | 1.04 (≈ 1.13 µM) | 0.63 (≈ 0.682 µM) | 0.41 (≈ 0.444 µM) | 1.67 (≈ 1.81 µM) | – | 0.83 (≈ 0.898 µM) | 0.63 (≈ 0.682 µM)
COC(/C=C/c1ccccc1)=C1\C(=O)C=C(C)C1=O [CORUSCANONE A] | 0.68 (≈ 2.67 µM) | 4.9 (≈ 19.3 µM) | 19 (≈ 74.7 µM) | > 20 | > 20 | 3.4 (≈ 13.4 µM) | 0.47 (≈ 1.85 µM) | 1.25 (≈ 4.92 µM) | 1.25 (≈ 4.92 µM) | 0.8 (≈ 3.15 µM) | 2.08 (≈ 8.18 µM) | 2.08 (≈ 8.18 µM) | 2.04 (≈ 8.02 µM) | 8.33 (≈ 32.8 µM) | 8.33 (≈ 32.8 µM) | 2.08 (≈ 8.18 µM) | 2.08 (≈ 8.18 µM)
COc1cccc2c1C(=O)c1c(O)c3c(c(O)c1C2=O)C[C@@](O)(C(=O)CO)C[C@@H]3O[C@H]1C[C@H](N)[C@H](O)[C@H](C)O1 [DOXORUBICIN] | – | 7.5 (≈ 13.8 µM) | – | – | – | 0.65 (≈ 1.2 µM) | – | – | – | – | – | – | – | – | – | – | –
OC(Cn1cncn1)(Cn1cncn1)c1ccc(F)cc1F [FLUCONAZOLE] | 118 (≈ 385 µM) | > 10 | > 200 | > 200 | > 200 | > 10 | 0.24 (≈ 0.784 µM) | > 200 | 0.45 (≈ 1.47 µM) | 0.22 (≈ 0.718 µM) | > 200 | 0.45 (≈ 1.47 µM) | 5.65 (≈ 18.4 µM) | > 200 | 37 (≈ 121 µM) | > 200 | > 200
